Test results taken from PubChem BioAssay.
Calls of active or inactive are those of the source.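 The calls were made as follows, unless noted: active = viability at or under a set limit in both replicates, limit being median viability minus 3 SD (cut at about 48% in these data, passing the limit was not always enough); inconclusive = at or under the limit in just one replicate; inactive = at or above the limit in both replicates.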

What was measured:
[1] = reducers of endogenous Her2 protein level, primary screen, SKBR3 breast tumor cells, AlphaScreen, ATP viability (AID 461;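 active = Her2 level under about 52% in both replicate screens, with viability over 70% of control, limit read from the data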;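 as to Her2 level: lower value means less Her2 protein in the cells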;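 as to viability: percent of carrier control wells set as 100% viability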); conditions: 18-24 h, measured here: SKBR3 viability, ATP luminescence, at 10 µM
[2] = target: Receptor tyrosine-protein kinase erbB-2 (Homo sapiens) (UniProt P04626); assay: as above; conditions: 18-24 h, at 10 µM, stronger effect = lower value
[3] = SK-BR-3 cell growth inhibitors, pilot screen, 24 h, human (AID 572;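 active = viability at or below 10% of carrier control in both of two separate runs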;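 also: compound exposure lasted between 18 and 24 h rather than exactly 24 h; 100% = carrier-treated control wells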); conditions: SK-BR-3 viability, CellTiter-Glo luminescence, at 10 µM, stronger effect = lower value
[4] = HUVEC growth inhibition – cell-based, human, primary screen (AID 575;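 active = viability at or below 30% in both replicate assays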;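 also: 100% = median of untreated cell wells with 0.1% DMSO on each plate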); conditions: HUVEC proliferation, CellTiter-Glo luminescence, 72 h; at 10 µM; stronger effect = lower value
Procedure, shortened: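 Assay system: primary human umbilical vein endothelial cells / Buffer or medium: endothelial basal medium with 2% FBS plus growth supplements / Compound dosing: one dose, 10 µM final, 0.1% DMSO / Timing: 72 h treatment at 37 °C / Signal: CTG luminescence / Benchmarks: 32 DMSO-only cell-control wells (high), 32 MePR drug-control wells (low) per plate / Plate: collagen-coated 384-well format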

[5] = growth inhibitors of H69AR lung tumor, primary screen, human, duplicate replicates (AID 580); conditions: H69AR lung tumor cells viability, ATP luminescence, 72 h; at 10 µM; stronger effect = lower value;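 also: 100% = mean luminescence of untreated wells and 0% = no signal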
[6] = reversal of MRP1-mediated doxorubicin resistance, pilot screen, H69AR cells, doxorubicin co-treatment (AID 601;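 active = viability loss from added drug above about 55%, and viability with drug at most 40%, in both replicates, limit read from the data, passing the limit was not always enough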); conditions: CellTiter-Glo, 72 h, at 10 µM; for differential viability (reversal): stronger effect = higher value
[7] = 384-well plate pilot, post-Golgi transport modulator project, inhibition of yeast transport mutant growth (AID 636; in the data active = inhibition above about 31%); conditions: absorbance 615 nm, about 18 h, stronger effect = higher value
[8] = growth suppression of yeast trafficking mutant, preliminary HTS, modulators of trafficking downstream of Golgi apparatus project, 1536-format plate, OD 615 nm (AID 637; in the data active = inhibition above about 30%); conditions: yeast transport mutant growth, absorbance 615 nm, 18 h; stronger effect = higher value
[9] = H69AR cells + 2 uM doxorubicin, measured here: viability with 2 uM doxorubicin, stronger effect = lower value
[10] = H69AR cells, compound alone cytotoxicity

Receptor tyrosine-protein kinase erbB-2 (Homo sapiens), sequence (P04626 whole entry, looked up): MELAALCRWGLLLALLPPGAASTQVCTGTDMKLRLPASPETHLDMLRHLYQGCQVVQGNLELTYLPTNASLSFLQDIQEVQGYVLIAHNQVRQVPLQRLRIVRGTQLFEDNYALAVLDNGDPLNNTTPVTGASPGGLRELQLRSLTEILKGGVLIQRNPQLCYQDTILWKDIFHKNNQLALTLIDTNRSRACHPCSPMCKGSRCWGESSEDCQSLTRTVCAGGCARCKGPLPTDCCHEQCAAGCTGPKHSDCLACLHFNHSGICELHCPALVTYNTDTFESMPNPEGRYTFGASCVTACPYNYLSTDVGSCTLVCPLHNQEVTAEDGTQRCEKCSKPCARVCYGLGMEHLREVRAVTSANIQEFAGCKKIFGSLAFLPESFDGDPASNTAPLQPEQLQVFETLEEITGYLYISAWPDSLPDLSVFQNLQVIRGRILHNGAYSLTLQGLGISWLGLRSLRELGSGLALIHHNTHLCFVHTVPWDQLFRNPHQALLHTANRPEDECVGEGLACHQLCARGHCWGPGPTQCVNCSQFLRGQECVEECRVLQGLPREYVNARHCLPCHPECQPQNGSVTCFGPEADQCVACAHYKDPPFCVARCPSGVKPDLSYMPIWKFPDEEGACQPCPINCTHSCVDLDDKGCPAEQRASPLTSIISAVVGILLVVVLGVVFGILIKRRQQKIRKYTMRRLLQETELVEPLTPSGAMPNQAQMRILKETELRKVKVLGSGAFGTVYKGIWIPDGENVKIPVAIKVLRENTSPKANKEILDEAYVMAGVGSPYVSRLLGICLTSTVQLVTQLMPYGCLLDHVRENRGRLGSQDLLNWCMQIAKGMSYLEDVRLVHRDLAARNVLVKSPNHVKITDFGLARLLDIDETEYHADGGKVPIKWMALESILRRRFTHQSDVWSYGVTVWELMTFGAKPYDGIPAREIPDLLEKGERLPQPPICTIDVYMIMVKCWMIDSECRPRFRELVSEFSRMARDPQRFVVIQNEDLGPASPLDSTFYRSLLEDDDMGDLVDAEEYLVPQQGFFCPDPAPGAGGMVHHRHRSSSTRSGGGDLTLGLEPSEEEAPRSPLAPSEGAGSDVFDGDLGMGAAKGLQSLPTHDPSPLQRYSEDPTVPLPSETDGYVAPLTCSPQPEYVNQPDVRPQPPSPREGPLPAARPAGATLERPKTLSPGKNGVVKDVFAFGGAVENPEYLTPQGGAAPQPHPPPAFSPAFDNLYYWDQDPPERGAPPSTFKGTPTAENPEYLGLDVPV

Structure (SMILES) | viability [1] | Her2 level [2] | viability [3] | viability [4] | viability [5] | differential viability (reversal) ([6]; H69AR cells + 2 uM doxorubicin) | viability [6, 9] | viability [6, 10] | inhibition [7] | inhibition [8]
O=C(COC(=O)C12CC3CC(CC(O)(C3)C1)C2)N1CCN(S(=O)(=O)c2ccc(Cl)cc2)CC1 | 87.5% | 85.5% (inactive) | 87.5% (inactive) | 107% (inactive) | 83.6% (inactive) | -7.7% (inactive) | 91.3% | 83.6% | -3.33% (inactive) | -4.17% (inactive)
COC(=O)C1CCN(C(=O)c2sc3nc(-c4ccc(F)cc4)cn3c2C)CC1 | 76.5% | 92% (inactive) | 76.5% (inactive) | 99.8% (inactive) | 100% (inactive) | 22.1% (inactive) | 77.9% | 100% | -1.07% (inactive) | 0.81% (inactive)
COCCNS(=O)(=O)c1cc(F)ccc1OC | 90% | 99.5% (inactive) | 90% (inactive) | 95.1% (inactive) | 103% (inactive) | 5.13% (inactive) | 97.6% | 103% | -4.32% (inactive) | -5.74% (inactive)
COc1cc(C)nc(OCCNC(=O)COc2ccc(Cl)cc2C)n1 | 96.5% | 100% (inactive) | 96.5% (inactive) | 95.2% (inactive) | 107% (inactive) | 8.69% (inactive) | 98% | 107% | -0.93% (inactive) | 1.64% (inactive)
CN1CCN(c2oc(COc3ccc(-c4ccccc4)cc3)nc2C#N)CC1 | 83.5% | 72.5% (inactive) | 83.5% (inactive) | 66.3% (inactive) | 78.3% (inactive) | 17.7% (inactive) | 60.5% | 78.3% | -5.6% (inactive) | 0.79% (inactive)
O=C1CC(N2CCOCC2)C(=O)N1c1ccccc1Cl (stereo not given) | 103% | 87.5% (inactive) | 103% (inactive) | 87.2% (inactive) | 104% (inactive) | 7.5% (inactive) | 96.6% | 104% | -6.4% (inactive) | -5.24% (inactive)
O=C(c1cccnc1NCc1ccccc1)N1CCOCC1 | 77.5% | 126% (inactive) | 77.5% (inactive) | 86.4% (inactive) | 93.8% (inactive) | 0.76% (inactive) | 93% | 93.8% | 1.08% (inactive) | 23.2% (inactive)
CCOC(=O)C1CCN(c2c(N3CCCC(C(=O)OCC)C3)c(=O)c2=O)CC1 (stereo not given) | 103% | 119% (inactive) | 103% (inactive) | 97.1% (inactive) | 96.9% (inactive) | -3.29% (inactive) | 100% | 96.9% | 2.31% (inactive) | -2% (inactive)
CC(=O)c1c(C)oc2ccc(NS(=O)(=O)c3ccc(O)c(C(=O)O)c3)cc12 | 92% | 78.5% (inactive) | 92% (inactive) | 105% (inactive) | 94% (inactive) | 3.09% (inactive) | 90.9% | 94% | -6.22% (inactive) | 0.79% (inactive)
c1cc(-c2nc3ccccc3o2)nc(-c2nc3ccccc3o2)c1 | 122% | 94.5% (inactive) | 122% (inactive) | 90.9% (inactive) | 87.6% (inactive) | 7.43% (inactive) | 80.2% | 87.6% | -4.21% (inactive) | 1.83% (inactive)
O=C1CC(c2cccc(Cl)c2)Cc2nc(N3CCN(c4ccccc4)CC3)ncc21 (stereo not given) | 88% | 118% (inactive) | 88% (inactive) | 95.7% (inactive) | 91.3% (inactive) | -0.02% (inactive) | 91.3% | 91.3% | 1.3% (inactive) | 2.67% (inactive)
CCn1c(SCC(=O)Nc2nccs2)nnc1-c1ccncc1 | 101% | 63.5% (inactive) | 101% (inactive) | 87% (inactive) | 84.8% (inactive) | -2.34% (inactive) | 87.1% | 84.8% | -2.11% (inactive) | 2.7% (inactive)
O=C(c1ccco1)N1CCN(C(=O)C2CCN(S(=O)(=O)c3cccc4nsnc34)CC2)CC1 | 98.5% | 102% (inactive) | 98.5% (inactive) | 104% (inactive) | 83.5% (inactive) | 8.47% (inactive) | 75% | 83.5% | -4.27% (inactive) | -1.48% (inactive)
COc1ccccc1N1CCN(C(=O)c2oc3cc(C)c(C)cc3c2C)CC1 | 117% | 104% (inactive) | 117% (inactive) | 82.4% (inactive) | 92.7% (inactive) | -2.22% (inactive) | 94.9% | 92.7% | -1.18% (inactive) | -2.62% (inactive)
Cc1ccc(Oc2ccc(-c3nc(N)nc(N)n3)cc2)cc1 | 112% | 82% (inactive) | 112% (inactive) | 76.6% (inactive) | 108% (inactive) | 23.1% (inactive) | 84.8% | 108% | -5.33% (inactive) | 2.1% (inactive)
CCC(c1nnc(SCC(=O)NCC2CCCO2)n1Cc1ccccc1)N(C)C (stereo not given) | 98.5% | 98% (inactive) | 98.5% (inactive) | 96.8% (inactive) | 89.2% (inactive) | 5.86% (inactive) | 83.3% | 89.2% | -7.47% (inactive) | -1.61% (inactive)
C=CCSC1=C(C#N)C(c2ccccc2Cl)CC(=O)N1 (stereo not given) | 72% | 85.5% (inactive) | 72% (inactive) | 103% (inactive) | 96.5% (inactive) | 1.45% (inactive) | 95.1% | 96.5% | 0.27% (inactive) | -2.26% (inactive)
O=S(=O)(c1ccc2ccccc2c1)N1CCCCC1 | 102% | 82.5% (inactive) | 102% (inactive) | 78% (inactive) | 80.8% (inactive) | 5.72% (inactive) | 75.1% | 80.8% | -1.95% (inactive) | -8.67% (inactive)
CCOC(=O)c1ccc(NC(=O)NC(C)C2CCCO2)cc1 (stereo not given) | 97.5% | 96.5% (inactive) | 97.5% (inactive) | 108% (inactive) | 95.6% (inactive) | 5.2% (inactive) | 90.4% | 95.6% | -1.32% (inactive) | -7.94% (inactive)
O=c1c2ccccc2sn1-c1ccc(S(=O)(=O)N2CCCCC2)cc1 | 91.5% | 81.5% (inactive) | 91.5% (inactive) | 83.9% (inactive) | 78.1% (inactive) | 5.85% (inactive) | 72.3% | 78.1% | -5.54% (inactive) | 9.17% (inactive)
COC(=O)C1=C(C)Nc2nnnn2C1c1cccs1 (stereo not given) | 95.5% | 101% (inactive) | 95.5% (inactive) | 104% (inactive) | 96.9% (inactive) | 3.09% (inactive) | 93.8% | 96.9% | 2.84% (inactive) | 5.71% (inactive)
Cc1ccc(C(=O)CCC2CCCC2=O)cc1 (stereo not given) | 90.5% | 102% (inactive) | 90.5% (inactive) | 111% (inactive) | 89% (inactive) | 0.57% (inactive) | 88.4% | 89% | -4.73% (inactive) | -2.67% (inactive)
CCOC(=O)c1ccc(NC(=O)c2ccc(NS(C)(=O)=O)cc2)cc1 | 97% | 83% (inactive) | 97% (inactive) | 92.1% (inactive) | 82.9% (inactive) | 3.85% (inactive) | 79% | 82.9% | -0.8% (inactive) | -4.92% (inactive)
O=C(NC1CCCC1)C1CC1c1ccccc1 (stereo not given) | 100% | 102% (inactive) | 100% (inactive) | 93.9% (inactive) | 98.3% (inactive) | -2.33% (inactive) | 101% | 98.3% | -6.13% (inactive) | 1.15% (inactive)
CC(=O)N(CCN(C(C)=O)c1ccccc1)c1ccccc1 | 105% | 93% (inactive) | 105% (inactive) | 88.8% (inactive) | 91.7% (inactive) | 11.7% (inactive) | 80% | 91.7% | -1.95% (inactive) | -1.64% (inactive)
Cc1ccccc1C(=O)Nc1c(C(=O)N2CCCC2)cnn1-c1ccccc1 | 112% | 79% (inactive) | 112% (inactive) | 106% (inactive) | 91.9% (inactive) | 9.86% (inactive) | 82% | 91.9% | -7.7% (inactive) | -0.63% (inactive)
CCn1c(SCc2nc3ccccc3c(=O)[nH]2)nnc1-c1cccnc1 | 84.5% | 98% (inactive) | 84.5% (inactive) | 104% (inactive) | 95.2% (inactive) | 4.33% (inactive) | 90.9% | 95.2% | -0.13% (inactive) | -0.16% (inactive)
O=C(CSc1nnc(-c2ccncc2)n1-c1ccc(F)cc1)NC(=O)NCc1ccco1 | 132% | 89% (inactive) | 132% (inactive) | 89.1% (inactive) | 86% (inactive) | -1.76% (inactive) | 87.8% | 86% | -7.4% (inactive) | -3.97% (inactive)
CCn1c(NCc2ccc(N(C)C)cc2)nc2ccccc21 | 84.5% | 87.5% (inactive) | 84.5% (inactive) | 101% (inactive) | 97.9% (inactive) | 11.2% (inactive) | 86.7% | 97.9% | -2.03% (inactive) | -1.5% (inactive)
